One series deals with HL-60. The experiment in a line: Cytotoxicity against human HL60 cells after 48 hrs by MTT assay. In kind it is functional, cell-based. As to conditions: HL-60, 48 h. The essentials:
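HL-60 cells were grown in RPMI 1640 with 10% FBS and penicillin/streptomycin, seeded at 5 × 10⁴/mL, and exposed to 5 concentrations (0.01–1.00) in PBS with 4% DMSO, in triplicate. MTT was added at 5 mg/mL for 4 h at 37 °C. Plates were centrifuged (1000 r/min, 10 min), supernatant discarded, and crystals dissolved in DMSO. Read at OD 570/630 nm, blank-corrected against control; IC50 = concentration giving 50% cell death.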

For a further series, the system named is HeLa. The experiment in a line: Cytotoxicity against human HeLa cells after 48 hrs by MTT assay. In kind it is functional, cell-based. The essentials:
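HeLa cells were grown in DMEM with 10% FBS and penicillin/streptomycin, seeded at 5 × 10⁴/mL, and treated with 0.5, 1.0, 5.0, 10 and 50 of compound in PBS with 4% DMSO, in triplicate. MTT (5 mg/mL) was added for 4 h at 37 °C without centrifugation, then supernatant removed and formazan dissolved in DMSO. Read at 570 nm (reference 630 nm) with survival normalized to medium-blanked control; IC50 = concentration causing 50% cell death.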

Series [1] has as its system CCRF S-180. Description: Antitumor activity against mouse S180 cells xenografted in ip dosed Kunming mouse assessed as tumor growth inhibition after 7 days. In kind it is functional. In outline: (§1)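 Kunming mice received 0.2 mL of S180 cells (passaged in mouse abdomen, harvested day 8, 2.0 × 10⁷/mL) and were randomized into groups of 10. Compounds were given at 7.8 mmol/L in 0.5% CMC-Na (solution or suspension), 0.2 mL i.p. daily for 7 days. Mice were then sacrificed and tumors weighed. Inhibition = (mean control weight − mean treated weight)/mean control weight × 100%.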

The test system of series [2] is CCRF S-180. Description: Antitumor activity against mouse S180 cells xenografted in ip dosed Kunming mouse assessed as tumor weight after 7 days. In kind it is functional. The essentials: as §1
Series [3] is described as follows: Lipophilicity, log P of the compound. In kind it is physicochemical. As to conditions: octanol/water.

Structures are written as SMILES.

This is an account of results in ChEMBL document CHEMBL1153578, “Synthesis and evaluation of anti-tumor activities of N4 fatty acyl amino acid derivatives of 1-beta-arabinofuranosylcytosine” (Eur J Med Chem, 2009).

For `CCCCCCCCCCCCCCCCCC(=O)N[C@@H](CCCNC(=N)N)C(=O)Nc1ccn([C@H]2O[C@@H](CO)[C@H](O)[C@H]2O)c(=O)n1`, the IC50 stood at 1.7 µM in the series on HL-60 and 12.1 µM with HeLa. In addition, the TGI with CCRF S-180 [1] was found to be 8.1%. In the series on CCRF S-180 [2], the Activity was determined as 1.168 g. This compound also displayed a logP in series [3] of 0.61.

For `CCCCCCCCCCCCCCCCCC(=O)N[C@@H](CCSC)C(=O)Nc1ccn([C@H]2O[C@@H](CO)[C@H](O)[C@H]2O)c(=O)n1`, the IC50 in the series with HL-60 was determined as 0.803 µM; with HeLa it was 9 µM. The TGI with CCRF S-180 [1] is listed as 65.5%. Further, the Activity in the series on CCRF S-180 [2] worked out at 0.438 g. The compound further yielded a logP in series [3] of 1.09.

In the case of `CCCCCCCCCCCCCC(=O)N[C@@H](Cc1ccc(O)cc1)C(=O)Nc1ccn([C@H]2O[C@@H](CO)[C@H](O)[C@H]2O)c(=O)n1`, the figures for the IC50 with HL-60 and with HeLa were 1.71 µM and 39.1 µM, respectively. The TGI with CCRF S-180 [1] is given as 11.4%. Further, the Activity in the series with CCRF S-180 [2] is on record as 1.125 g. In addition, the logP in series [3] worked out at 0.9.

For `CCCCCCCCCCCCCCCCCC(=O)N[C@@H](CCC(=O)O)C(=O)Nc1ccn([C@H]2O[C@@H](CO)[C@H](O)[C@H]2O)c(=O)n1`, the IC50 in the series with HL-60 stood at 1.14 µM; in the series on HeLa, 19 µM. For the same compound, the TGI with CCRF S-180 [1] is on record as 12.9%. Further, the Activity in the series with CCRF S-180 [2] came to 1.106 g. The same compound yielded a logP in series [3] of 0.5.

Take `CCCCCCCCCCCCCC(=O)N[C@@H](CCCNC(=N)N)C(=O)Nc1ccn([C@H]2O[C@@H](CO)[C@H](O)[C@H]2O)c(=O)n1`: the values for the IC50 with HL-60 and in the series with HeLa were 0.405 µM and 32 µM, respectively. Further, the TGI in the series with CCRF S-180 [1] is 39.2%. For the same compound, the Activity in the series with CCRF S-180 [2] was found to be 0.773 g. The compound also registered a logP in series [3] of 0.45.

Take `CCCCCCCCCC(=O)N[C@@H](CCSC)C(=O)Nc1ccn([C@H]2O[C@@H](CO)[C@H](O)[C@H]2O)c(=O)n1`: the IC50 in the series on HL-60 was determined as 0.28 µM; in the series on HeLa, 3 µM. In addition, the tumour growth inhibition (TGI) in the series on CCRF S-180 [1] is given as 25.6%. Besides, in the series on CCRF S-180 [2], the Activity is reported as 0.944 g. The same compound returned a logP in series [3] of 0.68.

For `CCCCCCCCCCCCCCCCCC(=O)N[C@H](C(=O)Nc1ccn([C@H]2O[C@@H](CO)[C@H](O)[C@H]2O)c(=O)n1)C(C)C`, the IC50 came to 31.9 µM in the series on HL-60 and 13 µM in the series on HeLa. In addition, in the series with CCRF S-180 [1], the TGI was determined as 58.9%. The Activity in the series on CCRF S-180 [2] was determined as 0.523 g. Further, the logP in series [3] was 0.91.

Regarding `CCCCCCCCCC(=O)N[C@H](C(=O)Nc1ccn([C@H]2O[C@@H](CO)[C@H](O)[C@H]2O)c(=O)n1)C(C)C`, the IC50 with HL-60 stood at 2.04 µM; in the series on HeLa, 4.99 µM. In the series with CCRF S-180 [1], the TGI is reported as 7%. In addition, in the series on CCRF S-180 [2], the Activity was 1.181 g. The same compound registered a logP in series [3] of 0.78.

Take `CCCCCCCCCC(=O)N[C@@H](CCCNC(=N)N)C(=O)Nc1ccn([C@H]2O[C@@H](CO)[C@H](O)[C@H]2O)c(=O)n1`: the IC50 was found to be 0.584 µM in the series with HL-60 and 6 µM with HeLa. Moreover, the TGI in the series with CCRF S-180 [1] is 15.7%. Also, the Activity in the series with CCRF S-180 [2] is 1.071 g. Besides, in series [3], the logP worked out at 0.76.

Turning to `CCCCCCCCCC(=O)N[C@@H](Cc1ccc(O)cc1)C(=O)Nc1ccn([C@H]2O[C@@H](CO)[C@H](O)[C@H]2O)c(=O)n1`, the IC50 came out at 2.98 µM in the series with HL-60 and 1 µM in the series on HeLa. For the same compound, the TGI in the series on CCRF S-180 [1] is recorded as 19.1%. In the series with CCRF S-180 [2], the Activity is recorded as 1.028 g. The compound further had a logP in series [3] of 0.81.

As for `CCCCCCCCCCCCCCCCCC(=O)N[C@@H](Cc1ccc(O)cc1)C(=O)Nc1ccn([C@H]2O[C@@H](CO)[C@H](O)[C@H]2O)c(=O)n1`, the IC50 in the series with HL-60 amounted to 1.15 µM; in the series on HeLa, 10 µM. Moreover, in the series with CCRF S-180 [1], the TGI turned out to be 16.5%. In the series with CCRF S-180 [2], the Activity came to 1.06 g. This compound came in with a logP in series [3] of 0.97.

Take `CCCCCCCCCCCCCC(=O)N[C@@H](CCSC)C(=O)Nc1ccn([C@H]2O[C@@H](CO)[C@H](O)[C@H]2O)c(=O)n1`: the IC50 with HL-60 worked out at 0.272 µM; with HeLa, 8.02 µM. The TGI in the series on CCRF S-180 [1] worked out at 37.6%. For the same compound, the Activity in the series with CCRF S-180 [2] was found to be 0.793 g. This compound had a logP in series [3] of 0.88.

As to `CCCCCCCCCCCCCC(=O)N[C@@H](CCC(=O)O)C(=O)Nc1ccn([C@H]2O[C@@H](CO)[C@H](O)[C@H]2O)c(=O)n1`, the IC50 turned out to be 0.502 µM in the series on HL-60 and 41 µM with HeLa. Besides, the TGI in the series on CCRF S-180 [1] is listed as 24.6%. Also, in the series with CCRF S-180 [2], the Activity is on record as 0.958 g. The compound further returned a logP in series [3] of 0.25.

Turning to `CCCCCCCCCCCCCC(=O)N[C@H](C(=O)Nc1ccn([C@H]2O[C@@H](CO)[C@H](O)[C@H]2O)c(=O)n1)C(C)C`, the IC50 with HL-60 was 32.3 µM; in the series with HeLa, 26 µM. Moreover, in the series on CCRF S-180 [1], the TGI is on record as 8.4%. In addition, the Activity in the series on CCRF S-180 [2] was 1.163 g. Further, in series [3], the logP was 0.9.

In the case of `CCCCCCCCCC(=O)N[C@@H](CCC(=O)O)C(=O)Nc1ccn([C@H]2O[C@@H](CO)[C@H](O)[C@H]2O)c(=O)n1`, the IC50 with HL-60 is 1.86 µM; with HeLa, 5 µM. Besides, in the series on CCRF S-180 [1], the TGI is on record as 15.6%. Besides, the Activity in the series with CCRF S-180 [2] is on record as 1.072 g. In series [3], the logP was -0.28.

For `Nc1ccn([C@@H]2O[C@H](CO)[C@@H](O)[C@@H]2O)c(=O)n1` [CYTARABINE], the IC50 in the series with HL-60 is 0.118 µM; in the series with HeLa, 464 µM.
